{
  "source": "paper PMC5844354",
  "about": "(Chembiochem : a European journal of chemical biology, 2018)",
  "key": {"[1]": {"molecular_target": "first bromodomain of BRD4", "conditions": "cited from earlier work"}, "BRD4(BD2)": {"molecular_target": "BRD4(BD2) (Homo sapiens, UniProt O60885)", "experiment": "NMR titration", "type": "binding"}, "Fis1 [2]": {"molecular_target": "T1, Fis1 (Homo sapiens, UniProt Q9Y3D6)", "T1 sequence (Q9Y3D6 1-125)": "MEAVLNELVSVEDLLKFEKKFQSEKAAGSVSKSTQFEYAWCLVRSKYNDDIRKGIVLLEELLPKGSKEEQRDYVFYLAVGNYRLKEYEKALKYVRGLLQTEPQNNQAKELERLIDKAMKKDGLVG", "type": "binding", "conditions": "for binding to Fis1 in library screen: 1 mM fragment, 352-fragment library screen; for nonspecific NMR crosspeak broadening of Fis1: 1 mM compound, 50 μM 15N-Fis1, SOFAST-HMQC", "procedure,_shortened": "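Human Fis1 cytosolic domain (residues 1–125), His₆-SUMO fusion, expressed in ¹⁵N minimal medium and Ni-affinity purified. Buffer was 50 mM sodium phosphate pH 7.0, 175 mM NaCl, 2 mM DTT, 10% D₂O. Library screen: 352 fragments pooled six per sample, 1 mM each, 97 μM protein, 3% [D₆]DMSO, hits at +1 σ. Follow-up: single fragments at 1 mM with 50 μM protein. ¹H,¹⁵N SOFAST-HMQC at 25°C.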"}, "Fis1 [3]": {"molecular_target": "T1, Fis1", "experiment": "Mass spectrometry of Fis1 with interfering compounds", "conditions": "from apo Fis1 14 487.2 Da; suggests direct chemical modification"}, "CXCL12": {"molecular_target": "CXCL12 (Homo sapiens, UniProt P48061)", "sequence (P48061 22-89 limits assumed)": "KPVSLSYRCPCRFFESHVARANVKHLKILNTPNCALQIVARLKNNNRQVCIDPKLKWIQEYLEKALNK", "experiment": "2D protein-detected NMR of individual compounds at 1 mM against 15N-CXCL12", "type": "binding", "conditions": "1 mM compound, 100 μM 15N-CXCL12, SOFAST-HMQC", "procedure,_shortened": "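Commercial recombinant human ¹⁵N-CXCL12. Each test compound was screened singly: 1 mM final in 0.5% (v/v) [D₆]DMSO, 99.5 μM final protein, with a DMSO control. Buffer was 50 mM sodium phosphate pH 6.0, 0.02% sodium azide, 10% D₂O. ¹H,¹⁵N SOFAST-HMQC at 25°C and 600 MHz with cryoprobe; 16 scans, 1024 × 210 complex points. Spectra were overlaid on the DMSO control.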"}},
  "data": [
    {"smiles": "CC(=O)Nc1ccc(O)cc1", "note": "[acetaminophen]", "values": [
      {"measurement": "Kd", "setting": "[1]", "result": 290, "unit": "µM"},
      {"measurement": "Kd", "setting": "BRD4(BD2)", "result": 1600, "unit": "µM"}
    ]},
    {"smiles": "Nc1cccc2cccc(N)c12", "note": "[1,8-diaminonaphthalene]", "values": [
      {"measurement": "binding to Fis1 in library screen", "setting": "Fis1 [2]", "result": "none of which bound appreciably"}
    ]},
    {"smiles": "Cc1cc(O)ccc1O", "note": "[2-methylbenzene-1,4-diol]", "values": [
      {"measurement": "mass shift of Fis1", "setting": "Fis1 [3]", "result": 119.7, "unit": "Da"}
    ]},
    {"smiles": "O=C1c2ccccc2C(=O)C1(O)O", "note": "[ninhydrin]", "values": [
      {"measurement": "nonspecific NMR crosspeak broadening of Fis1", "setting": "Fis1 [2]", "result": "induce nonspecific NMR crosspeak broadening across all targets screened"},
      {"measurement": "nonspecific NMR crosspeak broadening of CXCL12", "setting": "CXCL12", "result": "induce nonspecific NMR crosspeak broadening across all targets screened"}
    ]},
    {"smiles": "Nc1ccc(O)cc1", "note": "[4-aminophenol]", "values": [
      {"measurement": "nonspecific NMR crosspeak broadening of Fis1", "setting": "Fis1 [2]", "result": "did not induce nonspecific NMR crosspeak broadening"}
    ]},
    {"smiles": "NS(=O)(=O)c1ccc2ccccc2c1", "note": "[naphthalene-2-sulfonamide]", "values": [
      {"measurement": "binding to Fis1 in library screen", "setting": "Fis1 [2]", "result": "none of which bound appreciably"}
    ]},
    {"smiles": "Nc1cc2ccccc2cc1O", "note": "[3-amino-2-naphthol]", "values": [
      {"measurement": "binding to Fis1 in library screen", "setting": "Fis1 [2]", "result": "none of which bound appreciably"}
    ]}
  ]
}
